Assay outcomes deposited in PubChem BioAssay by several laboratories.
GRK2 aptamer HTS = blocks RNA aptamer binding to human GRK2 | P25098 | bead flow cytometry, FAM-aptamer displacement from GRK2 | inhibition of aptamer binding, % at 10 µM | 330,000 compounds, 0.59% hits;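 active = inhibition of aptamer binding above 40%, roughly 3 SD of noise, on plates passing a quality check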;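 also: median bead fluorescence of bound FAM aptamer so fluorescent compounds give negative values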
LMPTP inh = blocks human LMPTP phosphatase. recombinant LMPTP-A, OMFP fluorogenic substrate, fluorescence intensity. inhibition, % at 20 µM. P24666. 360,000 compounds, 0.22% hits;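 active = compounds that cut the enzyme signal by at least half of the control window in the single-dose screen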
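test system = LMPTP-A | amount = 0.625 nM LMPTP-A final | reagent = fluorogenic phosphatase substrate OMFP at 400 µM final | incubation = 50 min at room temperature | benchmarks = no-enzyme low control, uninhibited high control | medium = Bis-Tris pH 6.0, DTT, detergent | signal = fluorescence intensity of OMFP turnover product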
DNMT1 block = blocks human DNA methyltransferase DNMT1. AID 588458. inhibition (reported as % activation of signal), % at 10 µM. DNMT1 molecular beacon, Hinp1I cleavage, fluorescence. 360,000 compounds, 0.83% hits; in the data active = inhibition above about 50%
Scp-1 inhibitor = inhibitors of human Scp-1 phosphatase | Recombinant Scp1, phosphopeptide, malachite green phosphate absorbance | 340,000 compounds, 0.88% hits | Q9GZU7 | AID 493091 | inhibition, % at 20 µM;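 active = inhibition above about 50% at 20 µM, limit read from the data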
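Test system – truncated SCP-1 phosphatase (76-261aa) · Reagent – Phosphorylated 17-residue peptide substrate · Incubation – 45 min room-temperature reaction, 5 min colour, 30 min stabiliser · Detection – colorimetric phosphate reagent with accelerator and stabiliser, absorbance at 630 nm · Measure – % inhibition at 20 µM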
STEP block = STEP (human) phosphatase inhibition; 360,000 compounds, 0.25% hits; inhibition, % at 20 µM; recombinant STEP, OMFP fluorogenic substrate, fluorescence;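 active = inhibition at 20 µM, scaled per plate between control wells, above about 37%, limit read from the data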
Target sequence (P54829 whole entry, looked up): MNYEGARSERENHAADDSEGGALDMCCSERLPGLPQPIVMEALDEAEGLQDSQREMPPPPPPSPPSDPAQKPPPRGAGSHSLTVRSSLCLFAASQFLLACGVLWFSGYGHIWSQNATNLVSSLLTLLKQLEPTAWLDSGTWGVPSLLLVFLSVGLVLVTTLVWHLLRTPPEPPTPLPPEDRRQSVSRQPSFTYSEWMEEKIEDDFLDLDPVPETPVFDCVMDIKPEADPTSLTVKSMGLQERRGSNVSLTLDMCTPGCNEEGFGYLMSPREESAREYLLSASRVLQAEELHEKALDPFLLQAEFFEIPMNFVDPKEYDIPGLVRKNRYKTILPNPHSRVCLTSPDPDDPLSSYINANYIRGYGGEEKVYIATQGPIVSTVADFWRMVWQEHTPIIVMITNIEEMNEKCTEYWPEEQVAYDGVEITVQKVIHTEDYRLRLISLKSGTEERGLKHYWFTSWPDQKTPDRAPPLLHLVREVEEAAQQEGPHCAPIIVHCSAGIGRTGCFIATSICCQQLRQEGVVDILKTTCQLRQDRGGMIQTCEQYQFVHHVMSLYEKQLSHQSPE
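Material: STEP (striatal-enriched tyrosine phosphatase) enzyme, cell-free | Medium: 50 mM Bis-Tris pH 6.0 with 2.5 mM DTT and 0.005% Tween 20 | Read-out: Percent inhibition scaled to no-enzyme and uninhibited-enzyme controls, plate-pattern corrected | Signal: Fluorescence read at 480 nm ex / 540 nm em | Times: 20 min reaction, room temperature, in the dark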
SUMO1-SIM PPI = SUMO1-SIM interaction modulation | inhibition, % at 20 µM | P63165 | AID 602429 | SUMO1 binding to a labelled peptide, TR-FRET, 1 h | 360,000 compounds, 0.33% hits; in the data active = inhibition above about 37%
Target sequence (P63165 whole entry, looked up): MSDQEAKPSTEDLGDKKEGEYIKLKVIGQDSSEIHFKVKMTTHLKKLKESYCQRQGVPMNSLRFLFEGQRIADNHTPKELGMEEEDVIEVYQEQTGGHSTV
Scp1 confirm = Scp-1 (human) inhibition, single-dose confirmed; shares compounds with Scp-1 inhibitor; recombinant SCP-1 catalytic domain, phosphate release, malachite green absorbance; inhibition, % at 20 µM; 2,500 compounds, 61% hits
MG interference = interferes with malachite green readout, flagging false Scp-1 hits; Colorimetric interference counterscreen, malachite green absorbance 630 nm; 2,500 tested, under 10 active; apparent inhibition (interference), % at 20 µM; shares compounds with Scp-1 inhibitor;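 also: compounds added after enzyme reaction finished so only phosphate colour detection is probed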
Scp1 DSF = validation of human Scp-1 inhibitors by thermal shift binding. shares compounds with Scp-1 inhibitor. Recombinant SCP1, Sypro Orange thermal shift Tm. thermal shift relative to vanadate control, % at 40 µM. 1,500 compounds, 25% hits. AID 540329;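 active = substances whose mean melting-temperature shift, as a percentage of the reference inhibitor's shift, reaches about 5.3%, limit read from the data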
Numbers stand for hits; - = inactive; . = no result given. Shown are actives, neighbours in structure and some others; about 2.2% of the full set was active somewhere.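 The calls were made as follows, unless noted: active = inhibition of at least 30% at 20 µM; inactive = the rest.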

SMILES	GRK2 aptamer HTS	LMPTP inh	DNMT1 block	Scp-1 inhibitor	STEP block	SUMO1-SIM PPI	Scp1 confirm	MG interference	others
C[C@H](CO)N1C[C@H](C)[C@@H](CN(C)CC2CCCCC2)Oc2c(NS(=O)(=O)c3cn(C)cn3)cccc2C1=O	-	-	-	59	-	-	-	-
CCCCNC(=O)C1(C)CCN1C(=O)c1ccc(F)cc1Cl (stereo not drawn)	.	-	-	.	-	-	.	.
CC(CNC(=O)C1CCCN(S(=O)(=O)N2CCOCC2)C1)c1ccccc1 (stereo not drawn)	-	-	-	-	-	-	.	.
CC(C)C[C@H]1CN(CCCC[C@H]2CNC(=O)C(=O)N2Cc2ccccc2)C(=O)C(=O)N1CCC1CCCCC1	.	-	.	.	.	-	.	.
O=C1CNC(=O)/C1=C\N1CCCCC1	-	-	-	-	-	-	.	.
CN(C(=O)c1cccc(NC(=O)Cc2cccc(NC(=O)C3CCCN(C(=O)C4CCCCC4)C3)c2)c1)C1CCC1 (stereo not drawn)	.	-	-	-	-	-	.	.
CCOc1cc(Br)c(Br)c(C=Nc2ccc(NC(C)=O)cc2)c1O	-	-	-	75	-	-	72	-	Scp1 DSF=-
O=C(CSc1ccc(-c2ccccc2)nn1)N1CCCc2ccccc21	-	-	-	58.3	-	-	-	-
Cc1cc(=O)c(C(=O)Nc2cccc(N3CCCC3=O)c2)nn1-c1ccccc1Cl	-	-	-	-	-	-	.	.
Fc1ccc(CSc2nc3ncc(Br)cc3[nH]2)cc1	-	-	-	59	-	-	70	-	Scp1 DSF=-
CN(CCCC1CCCC1)C(=O)c1cc(COc2ccc(F)c(F)c2)on1	-	-	-	63	-	-	-	-
CCc1nc2c(OCc3ccc(C(F)(F)F)cc3)cccn2c1N(C)C(=O)c1ccncc1	.	-	-	.	-	-	.	.
CC(=O)OCC1=C(C(=O)OC(C)(C)C)N2C(=O)[C@@H](NC(=O)Cc3ccccc3)[C@H]2SC1	.	-	-	91	-	-	70	-	Scp1 DSF=8.8
CCN(C)C1CN(Cc2cn(CCCC(=O)OC)nn2)S(=O)(=O)C1 (stereo not drawn)	.	-	.	.	.	-	.	.
COc1cccc(S(=O)(=O)N(C)C[C@@H]2OCc3cn(nn3)CCCC(=O)N([C@@H](C)CO)C[C@H]2C)c1	.	-	-	.	-	-	.	.
O=C(CSc1nncs1)NC(=O)NCc1ccco1	-	-	-	-	-	-	.	.
O=C(COc1ccc2oc(-c3ccccc3)cc(=O)c2c1)NCc1ccco1	-	-	-	81.7	-	-	58.8	-	Scp1 DSF=-
Cc1ccc(NC(=O)c2ccc(Br)o2)cc1S(=O)(=O)N(C)C	-	-	-	-	-	-	.	.
C=CCn1c(SCC(C)=O)nc2sc3c(c2c1=O)CCC3	-	-	-	-	-	-	.	.
Cc1ccccc1NC(=O)CSc1n[nH]c(-c2ccccn2)n1	-	-	-	62.8	-	-	-	-
S=C(c1ccc(Br)cc1)N1CCCC1	-	-	-	-	-	-	.	.
CN(Cc1ccccc1)C(=O)[C@@H]1CCCN1	.	-	.	.	.	-	.	.
CC1(C(O)(C#CC[N+]2(C)CCCCC2)c2ccccc2)CCCC1 (stereo not drawn)	-	-	-	98	-	-	94	-	Scp1 DSF=-
Cc1ccc(C(=O)NC(=S)NNC(=O)c2ccccc2O)cc1	-	-	-	-	-	-	.	.
COc1ccc2cc(C#N)c(SCC(=O)N3CC(=O)Nc4ccccc43)nc2c1	-	-	-	-	-	-	.	.
SMILES	GRK2 aptamer HTS	LMPTP inh	DNMT1 block	Scp-1 inhibitor	STEP block	SUMO1-SIM PPI	Scp1 confirm	MG interference	others
COc1ccccc1C(=O)NC(=O)CSc1nnc2ccccn12	-	-	-	-	-	-	.	.
C/C=C/C(=O)Nc1cccc(C2=NOC3(C2)C[C@H](C(N)=O)N(C(=O)/C=C/C)C3)c1 (stereo partly drawn)	-	-	-	-	-	-	.	.
CN1C(=O)/C(=C/c2ccccc2OCc2ccc(C(=O)O)cc2)NC1=S	-	-	-	-	-	-	.	.
Cc1ccccc1C(=O)NN1C(=O)CSC1=S	-	-	-	-	-	-	.	.
Clc1ccc(OCc2nn3c(-c4ccco4)nnc3s2)c(Cl)c1	-	-	-	81.3	-	-	70.1	-	Scp1 DSF=-
C[C@H](CO)N1C[C@H](C)[C@@H](CN(C)C(=O)Nc2ccc(C(F)(F)F)cc2)Oc2ccc(NC(=O)C3CC3)cc2C1=O	-	-	-	56.2	-	-	-	-
CCCCn1c(N)c(N(CC(C)C)C(=O)C2CC(=O)N(Cc3ccccc3)C2)c(=O)[nH]c1=O (stereo not drawn)	-	-	-	-	-	-	-	-
Cc1ccc(SC[C@H](C)CN2CCC(NC(=O)OCc3ccccc3)CCC2=O)cc1 (stereo partly drawn)	.	-	.	.	.	-	.	.
Cc1ccc(F)cc1C(=O)N1CCCCC1c1cc(C(=O)Nc2cccc(C#N)c2)no1 (stereo not drawn)	.	-	-	.	-	-	.	.
COc1ccccc1-c1oc2ccccc2c1C#CC1(O)CCCCC1	-	-	-	89	-	-	-	-
O=C(CS(=O)(=O)c1ccc(F)cc1)Nc1nccs1	-	-	-	-	-	-	.	.
COc1ccccc1N1CCN(C(=O)CC(NC(=O)c2ccccc2Cl)c2ccccc2)CC1 (stereo not drawn)	.	-	-	-	-	-	.	.
O=C(c1ccc(Cl)cc1)N1CCC2CC1c1cc(-c3ccccc3)ccc12 (stereo not drawn)	.	-	-	-	-	-	.	.
CC(C)c1ccc(NC(=O)C2CC(=O)N(C(C)C)C2)cc1 (stereo not drawn)	-	-	-	-	-	-	-	-
CCOC(=O)c1cc(C#N)c(SCC(=O)c2cc(C#N)c(SC)nc2C)[nH]c1=O	-	-	-	89	-	-	-	-
COc1ccc(CNC(=O)C2CCCN(S(=O)(=O)c3ccc4c(c3)C(C)(C)C(=O)N4C)C2)cc1 (stereo not drawn)	-	-	-	-	-	-	.	.
